The record followed here is ChEMBL document CHEMBL1125330, “N-substituted pyrazino[2,3-c][1,2,6]thiadiazine 2,2-dioxides. A new class of diuretics” (J Med Chem, 1992).

Series [1] has as its system Rattus norvegicus. Nature of the series: Mean sodium excretion in rats when compound administered at 10 mg/kg po and vehicle dosed at 33.59 umol/kg. It is filed as ADME, organism-based. Conditions: in vivo. Details: dose 10 mg/kg, route oral. The method, boiled down: (§1)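 Male Sprague-Dawley rats (HC/CFY, 175-200 g) fasted and water-deprived 18 h before and during the test. Dosed by gavage at 2.5-160 mg/kg in 1% carboxymethyl cellulose/0.1% Tween 80, 0.5 mL/100 g bw. Immediately hydrated with water (2.5 mL/100 g bw, po). Urine collected 6 h in metabolic cages; Na+ and K+ by flame photometry; mean mequiv/6 h/kg bw; nonpaired Student t-test.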

In series [2] the test system is Rattus norvegicus. Nature of the series: Mean urinary output in rats when compound administered at 0 mg/kg po and vehicle dosed at 0 umol/kg. The note with it: in vivo. Further details: dose 0 mg/kg, route oral. The format is ADME, organism-based, Urine. The method, boiled down:
(§2)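 Water-loaded male Sprague-Dawley rats (HC/CFY, 175-200 g) fasted and without water for 18 h. Oral gavage of 2.5-160 mg/kg in 1% CMC with 0.1% Tween 80, then distilled water 2.5 mL/100 g po. Urine collected 6 h in metabolic cages, mean output in mL/6 h/kg bw. Unpaired Student t-test against vehicle; dose-response by linear regression.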

Series [3] concerns Rattus norvegicus. Briefly: Volume of urine 4 hr after the compound was administered 10 mg/kg po in rat. The format is ADME, organism-based. Further details: dose 10 mg/kg, route oral. The note with it: in vivo. The gist of the method:
(§3)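 Onset/duration protocol: male Sprague-Dawley rats (HC/CFY, 175-200 g), food and water withdrawn for 18 h before and during the test. Single gavage dose in 1% carboxymethyl cellulose/0.1% Tween 80 (0.5 mL/100 g bw), then distilled water load (2.5 mL/100 g bw po). Two rats per metabolic cage, six pairs per group. Urine collected at 0-1, 1-2, 2-3, 3-4 and 4-6 h; Na+ by flame photometry. Vehicle controls; nonpaired Student t-test.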

Series [4] relates to Rattus norvegicus. Briefly: Mean Chlorine excretion in rats when compound administered at 10 mg/kg po and vehicle dosed at 33.59 umol/kg. The format is ADME, organism-based. Further details: dose 10 mg/kg, route oral. The note with it: in vivo. The gist of the method:
(§4)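 Male Sprague-Dawley rats (HC/CFY, 175-200 g), no food or water for 18 h before and during the test. Single gavage dose (2.5-160 mg/kg; vehicle 1% carboxymethyl cellulose/0.1% Tween 80, 0.5 mL/100 g bw), then distilled water 2.5 mL/100 g bw po. Individual metabolic cages, 6 h urine. K+ by flame photometry, Cl- colorimetric, as mequiv/6 h/kg bw; unpaired Student t-test vs control.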

Series [5] has as its system Rattus norvegicus. Nature of the series: Mean urinary output in rats when compound administered at 5 mg/kg po and vehicle dosed at 16.79 umol/kg. Further details: dose 5 mg/kg, route oral. It is filed as ADME, organism-based, Urine. Conditions: in vivo. The gist of the method:
as §2

For series [6], the system named is Rattus norvegicus. Briefly: Mean potassium excretion in rats when compound administered at 40 mg/kg po and vehicle dosed at 134.35 umol/kg. The format is ADME, organism-based. Details: dose 40 mg/kg, route oral. Conditions: in vivo. The gist of the method: as §4
Series [7] has as its system Rattus norvegicus. Briefly: Volume of urine 1 hr after the compound was administered 10 mg/kg po in rat. The format is ADME, organism-based. Further details: dose 10 mg/kg, route oral. The note with it: in vivo. The method, boiled down: as §3
Series [8] has as its system Rattus norvegicus. Briefly: Urinary sodium 6 hr after the compound was administered 10 mg/kg po in rat. The format is ADME, organism-based, Urine. Details: dose 10 mg/kg, route oral. Conditions: in vivo. The gist of the method: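 Onset and duration study in fasted, water-loaded male Sprague-Dawley rats housed two per metabolic cage, six pairs per group. Single oral dose given, then water 2.5 mL/100 g po. Urine volume and sodium (flame photometry) measured over 0-1, 1-2, 2-3, 3-4 and 4-6 h intervals. Mean values compared with vehicle by Student t-test.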

For series [9], the system named is Rattus norvegicus. Briefly: Mean Chlorine excretion in rats when compound administered at 40 mg/kg po and vehicle dosed at 134.35 umol/kg. It is filed as ADME, organism-based. Further details: dose 40 mg/kg, route oral. Conditions: in vivo. The gist of the method:
as §4

Series [10] has as its system Rattus norvegicus. Briefly: Mean sodium excretion in rats when compound administered at 40 mg/kg po and vehicle dosed at 134.35 umol/kg. It is filed as ADME, organism-based. Details: dose 40 mg/kg, route oral. Conditions: in vivo. The method, boiled down: as §1
Series [11] concerns Rattus norvegicus. Briefly: Mean potassium excretion in rats when compound administered at 5 mg/kg po and vehicle dosed at 16.79 umol/kg. It is filed as ADME, organism-based. Further details: dose 5 mg/kg, route oral. Conditions: in vivo. The method, boiled down:
as §1

Series [12] deals with Rattus norvegicus. Nature of the series: Mean potassium excretion in rats when compound administered at 20 mg/kg po and vehicle dosed at 67.18 umol/kg. Further details: dose 20 mg/kg, route oral. The format is ADME, organism-based. Conditions: in vivo. The gist of the method:
as §4

Series [13] deals with Rattus norvegicus. Nature of the series: Mean Chlorine excretion in rats when compound administered at 80 mg/kg po and vehicle dosed at 268.71 umol/kg. The note with it: in vivo. It is filed as ADME, organism-based. Details: dose 80 mg/kg, route oral. The gist of the method:
as §4

Series [14] relates to Rattus norvegicus. Nature of the series: Mean Chlorine excretion in rats when compound administered at 20 mg/kg po and vehicle dosed at 67.18 umol/kg. The format is ADME, organism-based. Details: dose 20 mg/kg, route oral. The note with it: in vivo. The gist of the method: as §4
Series [15] concerns Rattus norvegicus. Briefly: Mean potassium excretion in rats when compound administered at 2.5 mg/kg po and vehicle dosed at 8.4 umol/kg. Further details: dose 2.5 mg/kg, route oral. The note with it: in vivo. The format is ADME, organism-based. The gist of the method:
as §4

Series [16] relates to Rattus norvegicus. Briefly: Volume of urine 2 hr after the compound was administered 10 mg/kg po in rat. Details: dose 10 mg/kg, route oral. The note with it: in vivo. It is filed as ADME, organism-based. The gist of the method:
as §3

In series [17] the test system is Rattus norvegicus. Briefly: Volume of urine 3h after the compound was administered 10 mg/kg po in rat. Details: dose 10 mg/kg, route oral. Conditions: in vivo. The format is ADME, organism-based. The method, boiled down: as §3
The subject of series [18] is Rattus norvegicus. Nature of the series: Mean urinary output in rats when compound administered at 2.5 mg/kg po and vehicle dosed at 8.4 umol/kg. The format is ADME, organism-based, Urine. Further details: dose 2.5 mg/kg, route oral. Conditions: in vivo. The gist of the method: as §2
The test system of series [19] is Rattus norvegicus. Nature of the series: Dose required to produce an excretion of 2 mequiv of Na+/kg bw/6h vs control groups. It is filed as functional. The gist of the method:
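Male Sprague-Dawley rats (HC/CFY, 175-200 g), fasted and water-deprived 18 h before and during the test. Compound dosed by gavage in 1% carboxymethyl cellulose/0.1% Tween 80, then water load 2.5 mL/100 g bw po. Urine collected 6 h in metabolic cages; Na+ by flame photometry. Effective doses vs vehicle controls derived by linear regression of dose-response data.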

In series [20] the test system is Rattus norvegicus. Nature of the series: Mean potassium excretion in rats when compound administered at 80 mg/kg po and vehicle dosed at 268.71 umol/kg. Conditions: in vivo. The format is ADME, organism-based. Details: dose 80 mg/kg, route oral. The gist of the method: as §1
The test system of series [21] is Rattus norvegicus. Nature of the series: Mean sodium excretion in rats when compound administered at 5 mg/kg po and vehicle dosed at 16.79 umol/kg. The format is ADME, organism-based. Further details: dose 5 mg/kg, route oral. The note with it: in vivo. The method, boiled down:
as §1

As for `NS(=O)(=O)c1cc2c(cc1Cl)NCNS2(=O)=O` [HYDROCHLOROTHIAZIDE], the Na in series [1] was 2.86 m equiv 6hr-1 kg-1 (body weight)-1; in series [10], 2.78 m equiv 6hr-1 kg-1 (body weight)-1; in series [21], 3.03 m equiv 6hr-1 kg-1 (body weight)-1. Besides, the V in series [2] is 24.3 ml 6hr-1 (kg of body weight)-1; in series [5], 38.07 ml 6hr-1 (kg of body weight)-1; in [18] it was 32.5 ml 6hr-1 (kg of body weight)-1. For the same compound, the Urine volume in series [3] stood at 2.92 mL; in series [7], 1.38 mL; in series [16] it was 4.97 mL; in series [17], 3.37 mL. Besides, the Cl- in [4] is 4.44 m equiv 6hr-1 kg-1 (body weight)-1; in series [9] it was 3.94 m equiv 6hr-1 kg-1 (body weight)-1; in series [13], 4.88 m equiv 6hr-1 kg-1 (body weight)-1; in series [14], 4.67 m equiv 6hr-1 kg-1 (body weight)-1. In addition, the K is 1.64 m equiv 6hr-1 kg-1 (body weight)-1 in [6]; 1.23 m equiv 6hr-1 kg-1 (body weight)-1 in series [11]; 1.43 m equiv 6hr-1 kg-1 (body weight)-1 in [12]; 1.26 m equiv 6hr-1 kg-1 (body weight)-1 in [15]; 1.57 m equiv 6hr-1 kg-1 (body weight)-1 in series [20]. Moreover, the “Urinary Na+” value in series [8] worked out at 0.24 m equiv. Besides, in series [19], the ED2 was found to be 1.57 mg/kg.
